MC4R antagonist: antagonists of human melanocortin 4 receptor (MC4R) | MC4R-expressing cells, MTII-stimulated cAMP, LANCE TR-FRET | inhibition, % at 6.5 µM | 0.48% of 360,000 active;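 active = inhibition above its plate's cutoff, the mean of tested wells on that plate plus 3 SD, cut at about 29% in these data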
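Assay system: U2OS cells stably expressing human melanocortin 4 receptor (MC4R) / Dosing: 6.5 µM / Timing: compound 30 min, challenge 1 h, detection 1 h / Measured by: Eu-cAMP/anti-cAMP TR-FRET, emission 671 nm / Replicates: singlicate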
HGIII-sPLA2 inh: Inhibits HGIII-sPLA2 liposome hydrolysis, primary screen | QFRET BODIPY PC-A2 liposome hydrolysis, fluorescence | inhibition, % at 12.2 µM | 0.56% of 370,000 active;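 active = inhibition above mean plus 3 SD of compounds lying within the high and low control bounds, cut at about 19% in these data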
Target sequence (Q9NZ20 whole entry, looked up): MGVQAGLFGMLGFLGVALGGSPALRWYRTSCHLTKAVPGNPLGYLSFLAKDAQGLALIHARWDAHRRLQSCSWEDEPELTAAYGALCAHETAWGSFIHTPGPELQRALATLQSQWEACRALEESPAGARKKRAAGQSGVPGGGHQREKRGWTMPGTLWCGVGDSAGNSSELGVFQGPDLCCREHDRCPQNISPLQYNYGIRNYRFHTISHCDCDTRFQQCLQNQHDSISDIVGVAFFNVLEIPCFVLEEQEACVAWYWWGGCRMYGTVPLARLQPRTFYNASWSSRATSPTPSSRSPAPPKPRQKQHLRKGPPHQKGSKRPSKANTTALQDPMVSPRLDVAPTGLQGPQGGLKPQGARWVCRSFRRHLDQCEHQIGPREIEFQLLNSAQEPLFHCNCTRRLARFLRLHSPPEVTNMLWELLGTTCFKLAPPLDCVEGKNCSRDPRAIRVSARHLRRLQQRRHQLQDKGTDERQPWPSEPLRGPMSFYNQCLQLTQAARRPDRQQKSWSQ
MC4R barr agon: human MC4R agonism via beta-arrestin | 0.98% of 360,000 active | U2OS MC4R beta-arrestin complementation, luminescence; percent of melanotan II response, DMSO zero | activation, % at 8.9 µM;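 active = activation above a per-plate cutoff, the mean activation of sample wells on that plate plus 3 SD, cut at about 8% in these data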
NTR1 ag: activates human neurotensin receptor 1. P30989. NTR1-U2OS beta-arrestin-GFP spot imaging, agonist mode. activation, % at 20 µM. 0.17% of 330,000 active;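 active = activation at or above 40% of the spot to cytoplasm intensity ratio, with at least 20 cells analyzed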
A1 inh: inhibitors of the anti-apoptotic protein A1, read as caspase activation; MEF A1-2A-BIM cells, Caspase-Glo 3/7 luminescence, 3 h; percent of clofoctol response, vehicle zero; caspase activation, % (test concentration not listed); 0.066% of 330,000 active;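 active = over half of replicate activation scores above 10%, or exactly half above 10 with the replicate mean above 10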
Granule exo inh: lytic granule exocytosis inhibition | TALL-104 LAMP-1 surface exposure, flow cytometry; cells stimulated with thapsigargin and PMA | inhibition, % at 10 µM | 0.66% of 360,000 active | AID 651702;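 active = inhibition above about 55%, limit read from the data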
U2OS cAMP counter: U2OS forskolin cAMP inhibition counter-screen. shares compounds with MC4R antagonist. parental U2OS, LANCE TR-FRET. inhibition, % at 6.5 µM. 26% of 1,600 active. AID 602193;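 active = mean inhibition over triplicates above the low-control well mean plus 3 SD, set per campaign, cut at about 13% in these data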;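 note: signal is single emission at 671 nm which falls as cellular cAMP rises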
MC4R cAMP antag: human MC4R cAMP antagonism confirmation. 27% of 1,600 active. inhibition, % at 6.5 µM. MC4R-expressing cells, MTII-stimulated cAMP, TR-FRET. shares compounds with MC4R antagonist. AID 602195; in the data active = inhibition above about 29%
Large screens that a line does not name were inactive (follow-up assays come after a bar, where shown). Only some compounds are listed: those with a hit (about 2.5% of all), similar ones and a draw of the others.

O=C(NCCCc1ccccc1)[C@H](Cc1c[nH]c2ccccc12)NC1(C(=O)NCCc2c[nH]c3ccccc23)CCC1	none (no result: MC4R antagonist, MC4R barr agon, NTR1 ag, A1 inh, Granule exo inh)
CCOC(=O)C(=Cc1ccc(-n2ccnc2)cc1)C(=O)OCC	MC4R antagonist 34 | U2OS cAMP counter inactive | MC4R cAMP antag inactive
COc1ccc2c(c1)Sc1ccc(Cl)cc1N2	none (no result: MC4R antagonist, MC4R barr agon, NTR1 ag, A1 inh, Granule exo inh)
O=S(=O)(c1ccc(F)cc1)n1c(CN2CCOCC2)nc2ccccc21	none (no result: MC4R antagonist, MC4R barr agon, NTR1 ag, A1 inh, Granule exo inh)
O=C(Cc1ccccc1)Nc1cccc(N2C(=O)C=CC2=O)c1	MC4R antagonist 54 (no result: NTR1 ag) | U2OS cAMP counter 18 | MC4R cAMP antag 34
CS(=O)(=O)Nc1cccc(NC(=O)c2cccc3c(-c4cccc(C(N)=O)c4)coc23)c1	MC4R antagonist 44 (no result: NTR1 ag, A1 inh) | U2OS cAMP counter inactive | MC4R cAMP antag inactive
O=C(CCCCCn1c(=S)[nH]c2ccc(N3CCOCC3)cc2c1=O)NCc1ccccc1Cl	none
CC(C)c1ccc(/C=C(\c2nc3ccccc3[nH]2)S(=O)(=O)c2ccccc2)cc1	none
CC1(c2nnnn2-c2ccc3c(c2)OCCO3)CSCC(=O)N1CCc1c[nH]c2ccccc12 (stereo not given)	none (no result: MC4R antagonist, MC4R barr agon, NTR1 ag, A1 inh, Granule exo inh)
CCC(Sc1nc2ccsc2c(=O)n1-c1ccc(Cl)c(C)c1)C(=O)NCc1ccco1 (stereo not given)	none
C=CCc1ccc(OCC(O)CN2CCN(c3ccccc3OC)CC2)c(OC)c1 (stereo not given)	none
O=C(CN(CCc1ccccc1)S(=O)(=O)c1cccs1)N1CCOCC1	none (no result: MC4R antagonist, MC4R barr agon, NTR1 ag, A1 inh, Granule exo inh)
C[C@H](NC(=O)c1nc[nH]c1C(=O)N[C@@H](Cc1ccccc1)C(=O)OCc1ccccc1)C(=O)OC(C)(C)C	MC4R antagonist 34 | U2OS cAMP counter inactive | MC4R cAMP antag inactive
O=C1OCCC1Sc1nnnn1-c1ccc(Cl)cc1 (stereo not given)	MC4R antagonist 38 | U2OS cAMP counter 22 | MC4R cAMP antag 39
COc1ccc(-n2cc(-c3ccccc3)[n+]3c2CCCCC3)cc1	none
COc1ccccc1C(=O)N=Nc1c(O)[nH]c2ccc([N+](=O)[O-])cc12	none (no result: NTR1 ag, A1 inh)
CC(=NNC(=O)CSCC(=O)NN=C(C)c1ccccc1)c1ccccc1	none (no result: NTR1 ag, A1 inh)
Cc1onc(-c2ccccc2Cl)c1C(=O)NNC(=O)c1nn(C)cc1Cl	MC4R antagonist 36 | U2OS cAMP counter inactive | MC4R cAMP antag inactive
Cc1[nH]n(-c2ccccc2)c(=O)c1C=NC1CCCCCC1	MC4R antagonist 34 | U2OS cAMP counter inactive | MC4R cAMP antag inactive
CSCCC(NC(=O)c1ccc([N+](=O)[O-])cc1Cl)C(=O)OCC(=O)NCC(F)(F)F (stereo not given)	none
COC(=O)C1=C(C)N(Cc2ccccc2C(F)(F)F)C(=NCc2ccc3c(c2)OCO3)NC1c1cccc(Cl)c1 (stereo not given)	none (no result: MC4R antagonist, MC4R barr agon, NTR1 ag, A1 inh, Granule exo inh)
Cc1c(Br)c([N+](=O)[O-])nn1CC(=O)N1CCc2ccccc21	MC4R antagonist 30 | U2OS cAMP counter inactive | MC4R cAMP antag inactive
CN(NS(=O)(=O)c1ccc(Br)cc1)c1nc(C(F)(F)F)nc2ccccc12	MC4R antagonist 32 | U2OS cAMP counter inactive | MC4R cAMP antag inactive
Cc1ccc(S(=O)(=O)N2CCC(C(=O)OC3CCOC3=O)CC2)cc1C (stereo not given)	MC4R antagonist 39.6 | U2OS cAMP counter 19.2 | MC4R cAMP antag 41.0
COc1ccccc1C(=O)NC(=O)COC(=O)c1ccc(Br)o1	none (no result: A1 inh)
CC(=O)c1cn(CC(=O)NCc2ccc3c(c2)OCO3)c2ccccc12	MC4R antagonist 31 | U2OS cAMP counter inactive | MC4R cAMP antag inactive
CC(=O)Nc1ccc(S(=O)(=O)N[C@@H](C)C(=O)OCC(=O)c2ccc(Br)s2)cc1	MC4R antagonist 33.5 (no result: NTR1 ag, A1 inh) | U2OS cAMP counter 33.1 | MC4R cAMP antag 55.3
COc1cc(C2NC(=S)NC(C)=C2C(=O)Nc2ccc(C)cc2)ccc1O (stereo not given)	none
CCOC(=O)c1c(C)[nH]c(C)c1S(=O)(=O)NCC1CCN(Cc2cccc(F)c2)CC1	none
COCc1cc(N2CCNC[C@H]2C)ccc1N1CCN(Cc2ccccc2)[C@H](C)C1	none (no result: MC4R antagonist, MC4R barr agon, NTR1 ag, A1 inh, Granule exo inh)
